The record followed here is ChEMBL document CHEMBL1143772, “Samarium(II) promoted stereoselective synthesis of antiproliferative cis-beta-alkoxy-gamma-alkyl-gamma-lactones” (2007).

What all share (type): functional
The test system of one experiment is SW1573. Briefly: Antiproliferation activity against human SW1573 cells after 48 hrs by SRB assay. The note with it: SW1573, 48 h. The method in brief:
(§1)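 NCI protocol, SRB read-out after 48 h continuous drug exposure; top test concentration 100 µM. A dose–response curve gives percentage growth (PG). GI50, TGI and LC50 are the concentrations at PG +50, 0 and −50. Values in µM, means of two to four experiments with standard deviation.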
In general terms: The SRB assay estimates cell density from bound dye.

For another experiment, the system named is A2780. Briefly: Antiproliferative activity against human A2780 cells after 48 hrs by SRB assay. The note with it: A2780, 48 h; for CC50: read-out: LC50 (the source's name). Summed up: as §1
The test system of another experiment is WiDr. Description: Antiproliferation activity against human WiDr cells after 48 hrs by SRB assay. The note with it: for CC50: read-out: LC50 (the source's name). The method in brief:
as §1

A word on the GI50: it is the concentration giving 50% growth inhibition. High values mean less potent growth inhibition, low ones more potent growth inhibition. The TGI is the concentration at which net growth stops. A higher TGI goes with lower sensitivity of the cells.

For the compound `CCCCCCC[C@H]1OC(=O)C[C@H]1OC1C=CCCC1` (some centres not stated), in the experiment with SW1573, it took 23 µM to inhibit growth by half (GI50), the LC50 (concentration giving 50% net cell kill) came out at 95 µM and the TGI was 49 µM. For the same compound, it took 84 µM to inhibit growth with A2780 by half (GI50).

`CCCCCCC[C@H]1OC(=O)C[C@H]1OCc1ccccc1`: the GI50 is 44 µM with WiDr, 52 µM in the experiment on SW1573 and 63 µM in the experiment with A2780.

For `CCCCCCC[C@H]1OC(=O)C[C@H]1OC1CCCCC1`, in the experiment on WiDr, the GI50 was determined as 16 µM, the total growth inhibition concentration (TGI) amounted to 33 µM and the CC50 turned out to be 71 µM. In the experiment on SW1573, this compound came in with a GI50 of 18 µM, an LC50 (concentration giving 50% net cell kill) of 71 µM and a TGI of 36 µM. For the same compound, in the experiment on A2780, it took 16 µM to inhibit growth by half (GI50), net growth stopped (TGI) at 31 µM and the CC50 amounted to 61 µM.

As for `C=CC(CCCCC)O[C@@H]1CC(=O)O[C@@H]1CCCCCCC` (some centres not stated), in the experiment on WiDr, the GI50 came out at 27 µM, total growth inhibition (TGI) required 81 µM and the CC50 turned out to be 97 µM. For the same compound, in the experiment with SW1573, the concentration for 50% growth inhibition (GI50) was 27 µM, the LC50 (concentration giving 50% net cell kill) was found to be 96 µM and the TGI came to 78 µM. For the same compound, in the experiment with A2780, the GI50 is 19 µM, the TGI came to 42 µM and the CC50 was found to be 88 µM.

On to `C#CC(CCCCCCC)O[C@@H]1CC(=O)O[C@@H]1CCCCCCC` (some centres not stated), for which, in the experiment on WiDr, the GI50 was determined as 32 µM and the TGI turned out to be 86 µM. Also, in the experiment with SW1573, the GI50 came to 32 µM, the LC50 (concentration giving 50% net cell kill) stood at 97 µM and net growth stopped (TGI) at 83 µM. In addition, in the experiment with A2780, growth was halved (GI50) at 22 µM, the TGI came to 51 µM and the CC50 is 80 µM.

With `C=CCC(C)O[C@@H]1CC(=O)O[C@@H]1CCCCCCC` (some centres not stated), the GI50 in the experiment on WiDr is 39 µM; in the experiment on SW1573, 33 µM; in the experiment with A2780, 48 µM. In the experiment with SW1573, this compound yielded a TGI of 83 µM.
